From PubChem
Rows were chosen to be rich in hits. Some 1.8% of all compounds tested hit in one or more screens of this group.
Cneo AK release = causes C. neoformans cell lysis. adenylate kinase release luminescence, 4 h; normalised: neutral wells 0, clomiphene wells 100. lysis activity, % at 15 µM. 0.2% of 360,000 active;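 active = mean lysis activity across replicates of at least 80%, whatever share of replicates individually reach that level; inactive = mean lysis activity below 80%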
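Material – Cryptococcus neoformans yeast cells · Quantity – 5 × 10^6 yeast cells/mL · Buffer or medium – YPD medium · Compound – single dose · Timing – 4 h static compound exposure, 37 °C, read 1 h post-reagent · Signal – adenylate kinase release luminescence · Read-out basis – lysis from increased AK signal · Benchmarks – Clomiphene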
iPSC survival up = increases survival of single human iPS cells; 0.044% of 360,000 active; survival enhancement, % at 20 µM; hiPSC single-cell survival, ATPlite luminescence; 100% = ROCK inhibitor wells, 0% = DMSO; AID 602274; in the data active = survival enhancement above about 18%;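 note: cells exposed to compounds for 16 hours before the ATP read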
rRNA inh HTS = inhibits bacterial ribosomal RNA function over humanized ribosomes | E. coli WT GFP vs humanized-ribosome RFP mutants, fluorescence, 24 h; active compounds read low; DMSO median 0, no signal -100 | 1.6% of 350,000 active | GFP signal change (wild-type ribosome), % (no concentration beside the values) | AID 720706;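 active = significant combined selectivity score with lowered wild-type GFP, culture density cut under 30%, mutant RFP and density less affected; inactive = any of these conditions unmet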
DAGLB inh = blocks human DAGLB lipase activity; HEK293T DAGLB membrane lysate, EnzChek fluorogenic substrate; inhibition, % at 5.17 µM; AID 504411; 0.059% of 340,000 active; in the data active = inhibition above about 34%;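 note: 0% = enzyme with vehicle and 100% = wells lacking enzyme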
Target sequence (Q8NCG7 whole entry, looked up): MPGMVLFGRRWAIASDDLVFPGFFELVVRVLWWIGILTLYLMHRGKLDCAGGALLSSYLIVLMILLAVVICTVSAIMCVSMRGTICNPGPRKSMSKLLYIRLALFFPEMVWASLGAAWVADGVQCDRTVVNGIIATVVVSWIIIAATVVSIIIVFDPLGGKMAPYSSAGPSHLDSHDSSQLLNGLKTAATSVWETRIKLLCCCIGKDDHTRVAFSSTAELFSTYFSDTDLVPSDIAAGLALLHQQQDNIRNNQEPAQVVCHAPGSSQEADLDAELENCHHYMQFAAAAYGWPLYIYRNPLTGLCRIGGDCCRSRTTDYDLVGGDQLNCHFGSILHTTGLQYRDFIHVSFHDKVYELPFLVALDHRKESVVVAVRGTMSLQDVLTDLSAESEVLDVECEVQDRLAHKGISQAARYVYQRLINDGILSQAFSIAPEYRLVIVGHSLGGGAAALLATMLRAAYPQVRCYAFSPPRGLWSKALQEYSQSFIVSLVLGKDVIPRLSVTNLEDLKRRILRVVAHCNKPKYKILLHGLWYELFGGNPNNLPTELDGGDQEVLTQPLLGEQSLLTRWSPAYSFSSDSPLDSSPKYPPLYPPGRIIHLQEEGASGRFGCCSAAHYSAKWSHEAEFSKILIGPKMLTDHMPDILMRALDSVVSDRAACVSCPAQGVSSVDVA
SKN-1 inh = blocks SKN-1 activity in C. elegans | C. elegans VP596 Pgst-4::GFP/RFP ratio, acrylamide-induced, 24 h | inhibition, % at 21.8 µM | 0.49% of 360,000 active;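 active = interference check ratio from 0.5 to 1.5 plus GFP to RFP signal ratio inhibition reaching or exceeding a fixed threshold, cut at about 30% in these data, passing the limit was not always enough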
MT1-MMP act inh = blocks activation of human MT1-MMP; P50281; HT1080 RFP-PRO-GFP cells, GFP/RFP ratio fluorescence, overnight; percent of plate control window, DMSO zero; GFP/RFP ratio change, % at 20 µM; 0.061% of 360,000 active;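 active = GFP/RFP ratio change of at least 30% with cell ATP level not reduced by more than half and red fluorescence within 50% of control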
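Material – HT1080 RFP-PRO-GFP cells · Control set – DMSO wells and RFP-L50D-GFP cells · Incubation – overnight cell settling, then overnight compound exposure, 37 °C, 5% CO2 · Compound dosing – single-point 20 µM compound, 1% DMSO · Read-out – GFP/RFP fluorescence ratio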
An asterisk follows results filed as active.

How did COc1cccc(CN2CCCCN3[C@H](CO)[C@@H](c4ccc(C#Cc5cccnc5)cc4)[C@@H]3C2)c1 do in these assays?
Cneo AK release: -2; rRNA inh HTS: 8

How did CCC(=O)NC(c1cccs1)c1cc([N+](=O)[O-])c2cccnc2c1O (stereo not drawn) do in these assays?
Cneo AK release: 2; iPSC survival up: 0; rRNA inh HTS: -7; DAGLB inh: 22; SKN-1 inh: 19; MT1-MMP act inh: 8

Results for COc1cc(/C=N/NS(=O)(=O)c2ccc(C)c([N+](=O)[O-])c2)cc([N+](=O)[O-])c1O ?
Cneo AK release: 0; iPSC survival up: 1; rRNA inh HTS: -16; DAGLB inh: 6; SKN-1 inh: -6; MT1-MMP act inh: 8

How did O=C(/C=C/c1ccco1)Nc1sc2c(c1C(=O)O)CCC2 do in these assays?
iPSC survival up: 6; rRNA inh HTS: -24*; DAGLB inh: 1; SKN-1 inh: -1; MT1-MMP act inh: -7

How did CC=Cc1ccc2n(c1=O)C[C@@H]1[C@@H](CO)[C@H](C(=O)NCC)[C@H]2N1Cc1ccccc1 (mixture of isomers) do in these assays?
Cneo AK release: 0; rRNA inh HTS: 2

How did COC(=O)Cc1c(O)ccn(Cc2ccc(Cl)c(Cl)c2)c1=O do in these assays?
iPSC survival up: 1; rRNA inh HTS: -21*; DAGLB inh: -3; SKN-1 inh: 8; MT1-MMP act inh: 0

What do the screens show for `O=c1c2cc3c(cc2[nH]c(=S)n1Cc1ccco1)OCO3`?
Cneo AK release: -4; iPSC survival up: 0; DAGLB inh: 2; SKN-1 inh: 40*; MT1-MMP act inh: -2

What do the screens show for `COc1cc(C2(c3ccc(O)c(OC)c3)C(=O)N(C)c3ccc(Br)cc32)ccc1O`?
iPSC survival up: 0; rRNA inh HTS: -43; DAGLB inh: 1; SKN-1 inh: 6; MT1-MMP act inh: 0

Results for Clc1ccc(-c2ccnc(-n3cccc3)n2)s1 ?
Cneo AK release: 3; iPSC survival up: -1; rRNA inh HTS: 4; DAGLB inh: -6; SKN-1 inh: 43*; MT1-MMP act inh: -9

How did Cc1cc(C(=O)N/N=C/c2ccc(-c3ccc([N+](=O)[O-])cc3C)o2)n[nH]1 do in these assays?
Cneo AK release: -2; iPSC survival up: 0; rRNA inh HTS: -41*; DAGLB inh: 7; SKN-1 inh: -4; MT1-MMP act inh: -5

Results for O=C(CCCN1C(=O)/C(=C\c2ccccc2)SC1=S)N1CCOCC1 ?
Cneo AK release: 0; iPSC survival up: -4; rRNA inh HTS: -21*; DAGLB inh: 1; SKN-1 inh: 11; MT1-MMP act inh: 1

Results for Cc1ccc(NC(=O)c2cccc(S(=O)(=O)NCc3ccccc3)c2)nc1 ?
Cneo AK release: 0; iPSC survival up: 0; rRNA inh HTS: -8; DAGLB inh: -4; SKN-1 inh: 14; MT1-MMP act inh: 4

What do the screens show for `O=C(Nc1ccc(Cl)c(Cl)c1)N[C@@H]1CC[C@H](CCn2cc(C3CCCCC3)nn2)O[C@@H]1CO`?
Cneo AK release: -4; rRNA inh HTS: -48

What do the screens show for `CC(C)C(=O)Nc1ccc2c(c1)C(=O)N(C)[C@H]1CC[C@@H](CC(=O)Nc3ccccc3)O[C@H]1CO2`?
Cneo AK release: -1; rRNA inh HTS: -2

Results for COc1ccc(S(=O)(=O)Cc2ccc(C(=O)N3CCN(c4cc(Cl)ccc4C)CC3)o2)cc1 ?
Cneo AK release: 1; iPSC survival up: 2; rRNA inh HTS: -17*; DAGLB inh: -1; SKN-1 inh: -7; MT1-MMP act inh: 0

Results for COc1cc(C2(c3ccc(O)c(OC)c3)C(=O)Nc3c(Br)cc(Br)cc32)ccc1O ?
Cneo AK release: -1; iPSC survival up: 2; rRNA inh HTS: -48*; DAGLB inh: -1; SKN-1 inh: 8; MT1-MMP act inh: 1

Results for COc1ccc(S(=O)(=O)Nc2ccc3c(c2)C(=O)N([C@H](C)CO)C[C@H](C)[C@H](CN(C)S(=O)(=O)c2ccc(Cl)cc2)OCCCC[C@H](C)O3)cc1 ?
Cneo AK release: -13; rRNA inh HTS: 1

Results for CC(C)C(=O)Nc1c(C(=O)N2CCN(c3ncccn3)CC2)oc2ccccc12 ?
Cneo AK release: -1; iPSC survival up: 0; rRNA inh HTS: -1; DAGLB inh: -1; SKN-1 inh: 11; MT1-MMP act inh: 4

How did CC1CC(C)CN(C(=O)C2CCCN(S(=O)(=O)c3cccc4nonc34)C2)C1 (stereo not drawn) do in these assays?
Cneo AK release: -2; iPSC survival up: 1; DAGLB inh: -5; SKN-1 inh: -5; MT1-MMP act inh: -1

Results for C[C@H](CO)N1C[C@H](C)[C@@H](CN(C)Cc2ccc3c(c2)OCO3)Oc2ccc(NC(=O)Nc3ccccc3)cc2CC1=O ?
Cneo AK release: -1; rRNA inh HTS: 3

Results for O=C(NNc1ccc([N+](=O)[O-])cn1)Nc1ccc(N=Nc2ccccc2)cc1 ?
Cneo AK release: 3; iPSC survival up: 0; rRNA inh HTS: -4.1*; DAGLB inh: 19; SKN-1 inh: 22; MT1-MMP act inh: 11

Results for CN1C(=O)c2cc(NC(=O)c3ccc(Cl)cc3)ccc2OC[C@@H]2O[C@H](CC(=O)NCc3cccc(F)c3)CC[C@H]21 ?
Cneo AK release: -10; rRNA inh HTS: -8

What do the screens show for `CCC(=O)N(CCC(c1ccco1)C(C)C)Cc1ccccc1` (stereo not drawn)?
Cneo AK release: 1; iPSC survival up: -1; rRNA inh HTS: -39*; DAGLB inh: -6; SKN-1 inh: -12; MT1-MMP act inh: -2

What do the screens show for `COc1ccccc1-c1nn2c(-c3ccco3)nnc2s1`?
Cneo AK release: 3; iPSC survival up: -1; rRNA inh HTS: -22*; DAGLB inh: -1; SKN-1 inh: 19; MT1-MMP act inh: 9

How did O=C(Nc1cccc(NC(=O)c2cccs2)c1)c1ccc2c(c1)OCO2 do in these assays?
Cneo AK release: 7; iPSC survival up: 0; rRNA inh HTS: -34*; DAGLB inh: -3; SKN-1 inh: 1; MT1-MMP act inh: 1

How did Cc1cc(C(=O)Nc2cccc3c2O[C@H](CN(C)Cc2ccc(C(=O)O)cc2)[C@H](C)CN([C@H](C)CO)C3=O)n(C)n1 do in these assays?
Cneo AK release: -3; rRNA inh HTS: 4

Results for Cc1nc([N+](=O)[O-])c(Br)n1CC(=O)c1ccc(F)cc1 ?
iPSC survival up: -1; rRNA inh HTS: -33*; DAGLB inh: -2; SKN-1 inh: 15; MT1-MMP act inh: 6

What do the screens show for `O=C(c1cccc(F)c1)N1CCCCN2[C@H](CO)[C@@H](c3ccc(-c4ccc(F)cc4)cc3)[C@@H]2C1`?
Cneo AK release: -3

How did COc1ccc(Cl)cc1C(Nc1cccnc1)c1ccc2cccnc2c1O (stereo not drawn) do in these assays?
iPSC survival up: 0; rRNA inh HTS: -23*; DAGLB inh: 9; SKN-1 inh: 7; MT1-MMP act inh: 5

What do the screens show for `O=C(CN1C(=O)C2CCCCC2C1=O)Nc1cccc(C(F)(F)F)c1` (stereo not drawn)?
Cneo AK release: 0; iPSC survival up: 0; rRNA inh HTS: -15*; DAGLB inh: -2; SKN-1 inh: 15; MT1-MMP act inh: 2
